Here are results for 22 molecules from ChEMBL document CHEMBL4477226, “Reduction Sensitive Lipid Conjugates of Tenofovir: Synthesis, Stability, and Antiviral Activity” (J Med Chem, 2016).

The test system of series [1] is Human immunodeficiency virus 1. In words: Antiviral activity against HIV1 infected in human PBMC assessed as inhibition of viral replication by measuring reverse transcriptase activity in cell supernatant preincubated with cells followed by viral infection measured after 7 days by radioactive incorporation polymerization assay. The class given is functional, organism-based. The gist of the method:
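HIV-infected PBMCs; antiviral activity read as reverse transcriptase in cell supernatants; EC50 is the concentration in μM that inhibits HIV-1 by 50%.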

Series [2] relates to Hepatitis B virus. Kind of series: Antiviral activity against HBV infected in human HepG2.2.15 cells assessed as inhibition of viral DNA in cell supernatant incubated for 3 days in presence of 10% FBS followed by compound treatment in absence of 10% FBS for 3 days by qRT-PCR method. As to conditions: HepG2.2.15, 72 h. It is filed as functional, organism-based. The gist of the method:
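HBV assay in HepG2.2.15 cells; viral DNA quantified by qPCR after 6 days of incubation.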

A short description of series [3]: Therapeutic index, ratio of CC50 for human HepG2.2.15 cells to EC50 for HBV infected in human HepG2.2.15 cells. The settings on record: read-out: Ratio CC50/EC50. It is filed as toxicity, cell-based.
In series [4] the test system is HepG2 2.2.15. Kind of series: (§1) Cytotoxicity against human HepG2.2.15 cells assessed as reduction in cell viability after 6 days by XTT assay. It is filed as cell-based. The settings on record: hepg2 2.2.15, 144 h. On the technique in general: Formazan colour is commonly taken as a measure of viable cells.
Series [5] is described as follows: Therapeutic index, ratio of CC50 for human PBMC to EC50 for HIV1 infected in human PBMC. The class given is toxicity. As to conditions: read-out: Ratio CC50/EC50. In outline: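 TI is the ratio of PBMC CC50 (uninfected cells, 50% viability loss) to EC50 for 50% inhibition of HIV-1, both in μM; HIV-1 activity measured as reverse transcriptase in supernatants of infected PBMCs.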

The subject of series [6] is PBMC. In words: (§2) Cytotoxicity against human PBMC assessed as reduction in cell viability by XTT assay. It is filed as cell-based. In outline:
(§3)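 CC50 is the concentration in μM that reduces viability of uninfected PBMCs by 50%.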

Series [7] is described as follows: as §1. As to conditions: HepG2.2.15 cells. The class given is cell-based, HepG2 2.2.15.
Series [8] can be described thus: as §2. The class given is cell-based. In outline:
as §3

Series [9] in a line: Half life in human plasma at 2 mg by LC-MS analysis. It is filed as ADME, cell-free. In outline: (§4)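 Compound incubated in human serum, PBS (pH 7.4), DMEM, or carbonate/bicarbonate buffer (pH 9). Aliquots were taken at several time points over 2 h, with a final sample at 24 h, and analysed by LC-MS to follow decomposition. Half-life was derived from loss of parent over time.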

Series [10] can be described thus: Half life in pH 7.4 phosphate buffered saline at 2 mg using kimax glassware by LC-MS analysis. It is filed as physicochemical. In outline: as §4
Series [11] is described as follows: Half life in DMEM at 2 mg using kimax glassware by LC-MS analysis. The class given is physicochemical. In outline:
as §4

Series [12] in a line: Half life in pH 9 Sodium carbonate/bicarbonate buffer at 2 mg using kimax glassware by LC-MS analysis. It is filed as physicochemical. The gist of the method:
as §4

The nature of series [13]: Therapeutic index, ratio of CC90 for human PBMC to EC90 for HIV1 infected in human PBMC. It is filed as toxicity. As to conditions: read-out: TI. In outline: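 HIV-1-infected human PBMCs; antiviral effect read as reverse transcriptase activity in culture supernatants. Toxicity measured as loss of viability in uninfected PBMCs. Index calculated as the cytotoxic concentration divided by the effective concentration at the 90% level (CC90/EC90).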

Series [14] can be described thus: Half life in pH 7.4 phosphate buffered saline at 2 mg by LC-MS analysis. The class given is physicochemical. In outline: as §4
Series [15] can be described thus: Stability in DMEM at 2 mg by LC-MS analysis. The class given is physicochemical. As to conditions: in vitro. The gist of the method: as §4
A short description of series [16]: Stability in pH 9 Sodium carbonate/bicarbonate buffer at 2 mg by LC-MS analysis. As to conditions: in vitro. The class given is physicochemical. In outline: as §4

The structures appear in SMILES notation. pEC50: −log10 of the molar value. Counter-ions that a name gives are not always drawn.

The pEC50 is the negative decadic logarithm of the EC50, by convention in mol/L. One may read the CC50 as the concentration giving 50% cytotoxicity. In general, half-life refers to the time needed for the level to fall by half in the phase considered. Lower therefore signals fast loss.

Consider `CCCCCCCCCCCCSSCCOP(=O)(O)CO[C@H](C)Cn1cnc2c(N)ncnc21`, for which the figures for the pEC50 in [1] and in [2] were 8.52 and 5.78, respectively. Besides, the selectivity ratio in series [3] was above 30; in [5], 8300. The CC50 in series [4] is above 50 µM; in [6] it was 25 µM.

Take `CCCCCCCCCCCCCCCCSSCCOP(=O)(CO[C@H](C)Cn1cnc2c(N)ncnc21)Nc1ccccc1` (stereo not given in full): the pEC50 in series [1] was 8.30. Moreover, the selectivity ratio in series [5] stood at 7000. Moreover, in series [6], the CC50 was determined as 34.2 µM.

For the molecule `CCCCCCCCCCCCCCCCCCSSCCOP(=O)(CO[C@H](C)Cn1cnc2c(N)ncnc21)OCCSSCCCCCCCCCCCCCCCCCC`, the pEC50 in series [1] was 6.48; in [2] it was below 4.60. The results for the selectivity ratio in series [3] and in [5] were above 1 and above 76, respectively. Also, the CC50 at 144 h in [7] is above 25 µM. Further, the CC50 in series [8] is above 25 µM.

Take `CCCCCCCCCCCCCCCCSSCCOP(=O)(CO[C@H](C)Cn1cnc2c(N)ncnc21)OCc1ccccc1` (stereo not given in full): in series [1], the pEC50 was 7.74. The selectivity ratio in [5] came to 2300. For the same molecule, the cytotoxic concentration (CC50) in series [6] came to 41.1 µM.

Take `CCCCCCCCCCCCCCCCSSCCOP(=O)(CO[C@H](C)Cn1cnc2c(N)ncnc21)OCCC` (stereo not given in full): the pEC50 in series [1] is 6.67. Besides, the selectivity ratio in series [5] was 49. Besides, the CC50 in [6] was determined as 10.6 µM.

Regarding `CCCCCCCCCCSSCCOP(=O)(O)CO[C@H](C)Cn1cnc2c(N)ncnc21`, the values for the pEC50 in [1] and in series [2] were 7.07 and below 4.30, respectively. Further, the figures for the selectivity ratio in series [3] and in series [5] were above 1 and above 590, respectively. Also, the CC50 in series [4] and in series [6] was above 50 µM in each case.

As for `CCCCCCCCCCSSCCOP(=O)(CO[C@H](C)Cn1cnc2c(N)ncnc21)OCCSSCCCCCCCCCC`, the pEC50 is 6.46 in [1] and below 4.00 in series [2]. In addition, the selectivity ratio is above 1 in series [3] and above 287 in series [5]. Besides, the CC50 at 144 h in [7] is above 100 µM. Further, the CC50 in [8] was above 100 µM.

Regarding `C[C@H](Cn1cnc2c(N)ncnc21)OCP(=O)(O)OCCS`, the pEC50 in series [2] was 4.38. Besides, the CC50 in series [4] and in series [6] was above 100 µM each time.

For the molecule `CCCCCCCCCCCCCCCCSSCCOP(=O)(CO[C@H](C)Cn1cnc2c(N)ncnc21)OCC` (stereo not given in full), the pEC50 in series [1] is 6.46. In series [5], the selectivity ratio is 104. The CC50 in series [6] stood at 36.2 µM.

Regarding `CCCCCCCCCCCCCCCCCCSSCCOP(=O)(O)CO[C@H](C)Cn1cnc2c(N)ncnc21`, the figures for the pEC50 in series [1] and in series [2] were 9.22 and 6.30, respectively. The selectivity ratio in series [3] is above 50; in series [5], 11000. The CC50 in series [4] is above 50 µM; in series [6], 6.36 µM.

For the molecule `CCCCCCCCCCCCSSCCOP(=O)(CO[C@H](C)Cn1cnc2c(N)ncnc21)OCCSSCCCCCCCCCCCC`, the negative logarithm of the EC50 (pEC50) in series [1] is 5.93; in [2] it was below 4.00. The results for the selectivity ratio in series [3] and in series [5] were above 1 and above 85, respectively. Besides, the CC50 at 144 h in series [7] is above 100 µM. For the same molecule, the CC50 in series [8] is above 100 µM.

As for `CCCCCCCCCCCCCCCCSSCCOP(=O)(O)CO[C@H](C)Cn1cnc2c(N)ncnc21.N`, the values for the pEC50 in [1] and in series [2] were 9.19 and 7.70, respectively. Besides, the t1/2 in series [9] was above 24 h. The selectivity ratio is 1200 to 1250 in series [3], 22000 in series [5] and 11000 in series [13]. Moreover, the half-life in series [10] was below 120 min; in series [11] it was below 120 min; in series [12], below 120 min; in [14], below 20 min. The CC50 was above 25 µM in [4] and 14.3 µM in series [6]. The Stability entry in series [15] and in series [16] was “Unstable” throughout.

For `CCCCCCCCCCCCCCCCSSCCOP(=O)(CO[C@H](C)Cn1cnc2c(N)ncnc21)OCCSSCCCCCCCCCCCCCCCC`, the pEC50 is 5.20 in series [1] and below 4.60 in series [2]. Besides, the selectivity ratio was above 1 in series [3] and 4 in series [5]. Also, the CC50 at 144 h in series [7] was above 25 µM. In addition, the CC50 in series [8] is above 25 µM.

For the molecule `CCCCCCCCCCCCCCCCSSCCOP(=O)(CO[C@H](C)Cn1cnc2c(N)ncnc21)OC` (stereo not given in full), the pEC50 in series [1] was 7.59. Also, the selectivity ratio in series [5] was 1500. The CC50 in series [6] is 38.2 µM.

Consider `CCCCCCCCCCCCCCCCSSCCOP(=O)(CO[C@H](C)Cn1cnc2c(N)ncnc21)OCCCCCCCC` (stereo not given in full), for which the pEC50 in [1] is 6.04. In addition, the selectivity ratio in [5] is above 50. Also, the CC50 in [8] was above 50 µM.

`CCCCCCCCCCCCCCCCSSCCOP(=O)(CO[C@H](C)Cn1cnc2c(N)ncnc21)OCCCC` (stereo not given in full): the pEC50 in series [1] was 6.72. Moreover, the selectivity ratio in series [5] turned out to be 150. Besides, the CC50 in series [6] came to 27.9 µM.

`CCCCCCCCCCCCCCSSCCOP(=O)(CO[C@H](C)Cn1cnc2c(N)ncnc21)OCCSSCCCCCCCCCCCCCC`: the pEC50 is 6.72 in series [1] and below 4.00 in [2]. Further, the selectivity ratio in series [3] was above 1; in [5], above 529. Further, the cytotoxic concentration (CC50) at 144 h in [7] was above 100 µM. Also, the CC50 in series [8] was above 100 µM.

Take `C[C@H](Cn1cnc2c(N)ncnc21)OCP(=O)(O)OCCSSCCO`: the figures for the pEC50 in series [1] and in series [2] were 5.79 and 4.94, respectively. The same molecule returned a t1/2 in series [9] below 0.567 h. In addition, the selectivity ratio in series [3] is above 8.6; in series [5], above 62.1. Further, the CC50 in [4] and in series [6] was above 100 µM in each case. In series [14], this molecule showed a half-life of 210 min.

As for `CCCCCCCCCCCCCCSSCCOP(=O)(O)CO[C@H](C)Cn1cnc2c(N)ncnc21.N`, the pEC50 was 9.30 in series [1] and 6.35 in series [2]. In addition, the t1/2 in series [9] is above 24 h. Also, the selectivity ratio in [3] was above 56; in series [5] it was 28000 to 30000; in series [13], 11000. Moreover, the half-life in series [10], in series [11] and in series [12] was below 120 min throughout. Moreover, the CC50 in series [4] is above 25 µM; in series [6] it was 14 µM. Besides, the Stability entry in [15] and in series [16] was “Unstable” each time.

With `CCCCCCCCCCCCCCCCSSCCOP(=O)(CO[C@H](C)Cn1cnc2c(N)ncnc21)OCC(C)(C)C` (mixture of isomers), in [1], the pEC50 is 6.85. Also, the selectivity ratio in [5] was above 700. Besides, the CC50 in [6] is above 100 µM.

For `CC(C)OC(=O)OCOP(=O)(CO[C@H](C)Cn1cnc2c(N)ncnc21)OCOC(=O)OC(C)C` [TENOFOVIR DISOPROXIL FUMARATE], the pEC50 in series [1] was 8.34; in series [2] it was 6.47. The figures for the selectivity ratio in series [3], in [5] and in series [13] were 86 to 190, 9500 and 1300, respectively. The CC50 at 144 h in [7] lay within 29.2 to 64.5 µM. For the same molecule, the CC50 in [6] is 43.7 µM.

Turning to `CCCCCCCCCCCCCCCCOCCCOP(=O)(O)CO[C@H](C)Cn1cnc2c(N)ncnc21` [TENOFOVIR EXALIDEX], in series [1], the pEC50 is 7.70. Besides, in series [5], the selectivity ratio is above 5000. Moreover, in [6], the CC50 is above 100 µM.
